Experimental data reported in ChEMBL document CHEMBL4834426, “Antimalarial Benzimidazole Derivatives Incorporating Phenolic Mannich Base Side Chains Inhibit Microtubule and Hemozoin Formation: Structure-Activity Relationship and In Vivo Oral Efficacy Studies” (J Med Chem, 2021).
Converted amounts (≈) assume the structure as drawn. The source made the active and inactive calls. The rule behind the calls is not given here.

How the values were obtained:
[1] = Inhibition of tubulin polymerization in asexual blood stage Plasmodium falciparum NF54
[2] = Selectivity index, ratio of IC50 for Cytotoxicity against CHO cells assessed as inhibition of cell viability by MTT assay to IC50 for antimalarial activity against asexual blood stage Plasmodium falciparum NF54 assessed as reduction in parasitemia incubated up to 72 hrs by [3H]hypoxanthine incorporation assay; format: toxicity, cell-based; settings: hamster, read-out: Selectivity Index
In short: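 Selectivity index is IC₅₀(CHO)/IC₅₀(NF54). […] IC₅₀ came from nonlinear dose-response fitting. Parasite IC₅₀ came from the [³H]-hypoxanthine assay.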

Plasmodium falciparum [3] = assay: Antiplasmodial activity against […] Plasmodium falciparum NF54 early gametocytes transfected with GFP-Luc […] at 1 uM incubated for 48 hrs by microscopy based luciferase reporter gene assay relative to control; format: functional
In short: (§1)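 NF54-Pfs16-GFP-Luc gametocytes, assays set up day 5 (early, stage II/III) or day 10 (late, stage IV/V). Culture at 2−3% gametocytemia, 1.5% hematocrit, 48 h drug exposure at 37 °C under 90% N₂/5% O₂/5% CO₂. Lysates mixed with luciferin; bioluminescence read with 10 s integration. Dual-point: one biological repeat in technical triplicate. Methylene blue (5 μM) reference.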

Plasmodium falciparum [4] = assay: Antiplasmodial activity against […] Plasmodium falciparum NF54 early gametocytes transfected with GFP-Luc […] at 5 uM incubated for 48 hrs by microscopy based luciferase reporter gene assay relative to control; format: functional; in short: as §1
[5] = Resistance index, ratio of IC50 for antimalarial activity against asexual blood stage multi drug-resistant Plasmodium falciparum K1 to IC50 for antimalarial activity against asexual blood stage drug-sensitive Plasmodium falciparum NF54; format: functional
In short: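 Resistance index is IC₅₀(K1)/IC₅₀(NF54). Both IC₅₀s came from the [³H]-hypoxanthine incorporation assay, as means of ≥2 independent experiments.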

Plasmodium falciparum [6] = assay: Antiplasmodial activity against […] Plasmodium falciparum NF54 early gametocytes transfected with GFP-Luc […] incubated for 48 hrs by microscopy based luciferase reporter gene assay relative to control; format: functional, organism-based; settings: NF54, 48 h
In short: (§2)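 Transgenic NF54-Pfs16-GFP-Luc gametocytes, read by luciferase reporter. Early assays were set up on day 5 (50% stage II/50% stage III) and late assays on day 10 (40% stage IV/60% stage V). Luciferin was added to lysates at room temperature and bioluminescence read. Methylene blue (5 μM) was the reference. Single-point screens at 1 and 5 μM used n=1 in technical triplicate. IC₅₀ came from a normalized nonlinear fit, n≥3 in triplicate.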

[7] = Metabolic stability in mouse liver microsomes assessed as compound remaining at 1 uM incubated for 30 mins by LC-MS/MS analysis; format: ADME, Microsome; settings: read-out: Stabilty
In short: (§3)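 Single-point design: 1 μM compound with 0.4 mg/mL liver microsomes in 0.1 M phosphate buffer pH 7.4 for 30 min. Quenched with ice-cold acetonitrile containing carbamazepine internal standard, centrifuged, analyzed by LC−MS/MS. Percent remaining from internal-standard-corrected peak areas at 30 min versus 0 min. Propranolol, midazolam and MMV390048 as controls.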

Plasmodium falciparum [8] = assay: Antimalarial activity against asexual blood stage multi drug-resistant Plasmodium falciparum K1 infected in erythrocytes assessed as reduction in parasitemia incubated up to 72 hrs by [3H]hypoxanthine incorporation assay; format: functional, organism-based
In short: (§4)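 [³H]-Hypoxanthine incorporation assay (modified) on asexual blood-stage P. falciparum in vitro. IC₅₀ values are means of ≥2 independent experiments.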

Plasmodium falciparum [9] = assay: Antiplasmodial activity against […] Plasmodium falciparum NF54 late gametocytes transfected with GFP-Luc […] at 5 uM incubated for 48 hrs by microscopy based luciferase reporter gene assay relative to control; format: functional; in short: as §1
[10] = Metabolic stability in human liver microsomes assessed as compound remaining at 1 uM incubated for 30 mins by LC-MS/MS analysis; format: ADME, Microsome; settings: read-out: Stabilty; in short: as §3
[11] = Metabolic stability in rat liver microsomes assessed as compound remaining at 1 uM incubated for 30 mins by LC-MS/MS analysis; format: ADME, Microsome; settings: read-out: Stabilty; in short: as §3
[12] = Kinetic solubility of the compound in pH 6.5 incubated for 24 hrs by HPLC-DAD analysis; format: physicochemical; settings: buffer, read-out: Kinetic_solubility
In short: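 Miniaturized shake-flask method. 10 mM DMSO stock dried down, phosphate buffer pH 6.5 added, shaken 24 h at 25 °C. Centrifuged 3500g for 15 min; supernatant analyzed by HPLC-DAD against 10−220 μM DMSO calibration curve. Reserpine, hydrocortisone and MMV390048 as controls.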

Plasmodium falciparum [13] = assay: Antimalarial activity against asexual blood stage drug-sensitive Plasmodium falciparum NF54 infected in erythrocytes assessed as reduction in parasitemia incubated up to 72 hrs by [3H]hypoxanthine incorporation assay; format: functional, organism-based; in short: as §4
CHO = assay: Cytotoxicity against CHO cells assessed as inhibition of cell viability by MTT assay; format: cell-based; settings: Cricetulus griseus
Plasmodium falciparum [14] = assay: Antiplasmodial activity against […] Plasmodium falciparum NF54 late gametocytes transfected with GFP-Luc […] at 1 uM incubated for 48 hrs by microscopy based luciferase reporter gene assay relative to control; format: functional; in short: as §1
Plasmodium falciparum [15] = assay: Antiplasmodial activity against […] Plasmodium falciparum NF54 late gametocytes transfected with GFP-Luc […] incubated for 48 hrs by microscopy based luciferase reporter gene assay relative to control; format: functional, organism-based; settings: NF54, 48 h; in short: as §2
Plasmodium berghei = assay: Antimalarial activity against GFP-transfected Plasmodium berghei ANKA infected in NMRI mouse model assessed as reduction in parasitemia at 50 mg/kg, po dosed 4 times relative to control; format: functional; design: scale not given: the % may be the effect or the level left
In short: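 Mice (n = 3) infected with GFP-transfected P. berghei ANKA. Compound in 70% Tween-80/30% ethanol, diluted 10-fold in water, given orally at 4, 24, 48 and 72 h post-infection. Blood taken day 4 (96 h); parasitemia by flow cytometry, detection limit 0.1%. Activity = difference in mean % parasitemia between control and treated, as % of control.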

Hemozoin [16] = assay: Inhibition of Beta-hematin in early ring stage Plasmodium falciparum parasitized red blood cells assessed as hemozoin formation formation after 32 hrs by Giemsa staining based haemocytometric counting method
Hemozoin [17] = assay: Inhibition of beta-hematin formation […] incubated for 5 hrs by NP40 detergent-mediated assay
In short: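 Cell-free β-hematin formation assay in NP-40 (305.5 μM) lipid-mimic medium. Compounds from 20 mM stock serially diluted across wells, in duplicate. Hematin suspended in 1 M acetate buffer pH 4.8; plates incubated ~5 h at 37 °C. Then pyridine solution (with HEPES pH 7.4) and acetone added; absorbance at 405 nm. IC₅₀ by curve fit.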

SMILES | IC50 [1] [µM] | selectivity ratio at 72 h [2] | inhibition at 1 µM (Plasmodium falciparum [3]) [%] | inhibition at 5 µM (Plasmodium falciparum [4]) [%] | Ratio IC50 [5] | IC50 (Plasmodium falciparum [6]) [µM] | remaining at 0.5 h, 1 µM [7] [%] | IC50 (Plasmodium falciparum [8]) [µM] | inhibition at 5 µM (Plasmodium falciparum [9]) [%] | remaining at 0.5 h, 1 µM [10] [%] | remaining at 0.5 h, 1 µM [11] [%] | solubility kinetic at 24 h [12] [µM] | IC50 (Plasmodium falciparum [13]) [µM] | IC50 (CHO) [µM] | inhibition at 1 µM (Plasmodium falciparum [14]) [%] | IC50 (Plasmodium falciparum [15]) [µM] | Activity (Plasmodium berghei) [%] | Activity (Hemozoin [16]) | IC50 (Hemozoin [17]) [µM]
CCCSc1ccc2[nH]c(NC(=O)OC)nc2c1 [ALBENDAZOLE] | 30 |  |  |  |  |  |  |  |  |  |  |  |  |  |  |  |  |  | 
CC(C)(C)NCc1cc(Cl)cc(Nc2nc3ccccc3n2Cc2ccc(C(F)(F)F)cc2)c1O |  | 130 | 44 | 92 | 0.21 | 0.59 | 36 | 0.06 | 0 | 81 | 9 | < 5 | 0.28 | 36.3 | 0 |  |  |  | 
CCN(CC)Cc1cc(Cl)cc(Nc2nc3ccccc3n2Cc2ccc(C(F)(F)F)cc2)c1O |  | > 333 | 69 | 89 | 0.33 | 0.056 |  | 0.05 | 10 |  |  |  | 0.15 | > 50 | 2 | 1.9 |  |  | 
CCN(CC)Cc1cc(C)cc(Nc2nc3ccccc3n2Cc2ccc(C(F)(F)F)cc2)c1O |  | 154 | 91 | 97 | 0.32 | 0.11 | < 7 | 0.06 | 62 | 36 | < 7 | < 5 | 0.19 | 29.3 | 41 |  |  |  | 
Cc1cc(CNC(C)(C)C)c(O)c(Nc2nc3ccccc3n2Cc2ccc(C(F)(F)F)cc2)c1 |  | 75.1 | 45 | 96 | 0.58 | 0.92 | 62 | 0.23 | 62 | 99 | 41 | 50 (≈ 24.1 µg/mL) | 0.4 | 30 | 0 |  | <40 |  | 
COC(=O)Nc1nc2cc(C(=O)c3cccs3)ccc2[nH]1 [NOCODAZOLE] | 17 |  |  |  |  |  |  |  |  |  |  |  |  |  |  |  |  |  | 
CCN(CC)Cc1cccc(Nc2nc3ccccc3n2Cc2ccc(C(F)(F)F)cc2)c1O |  | > 113 | 71 | 93 | 0.3 | 1.45 |  | 0.13 | 56 |  |  |  | 0.44 | > 50 | 35 |  |  |  | 
CCN(CC)Cc1cc(F)cc(Nc2nc3ccccc3n2Cc2ccc(C(F)(F)F)cc2)c1O |  | > 294 | 74 | 90 | 1.12 | 0.097 |  | 0.19 | 10 |  |  |  | 0.17 | > 50 | 0 | > 5 |  |  | 
CC(C)(C)NCc1cc(Cl)cc(Nc2nc3cc(F)c(F)cc3n2Cc2ccc(C(F)(F)F)cc2)c1O |  | > 263 | 14 | 70 | 0.47 | 0.69 | 94 | 0.09 | 1 | 89 | 94 | < 5 | 0.19 | > 50 | 31 |  | <40 |  | 
CCNCc1cc(C)cc(Nc2nc3ccccc3n2Cc2ccc(C(F)(F)F)cc2)c1O |  | 24.1 | 30 | 95 | 0.39 | 0.99 | 52 | 0.3 | 14 | 98 | 51 | 35 (≈ 15.9 µg/mL) | 0.78 | 18.8 | 0 |  |  |  | 
CCN(CC)Cc1cccc(Nc2nc3ccccc3n2Cc2ccc(F)cc2)c1O |  | > 136 | 65 | 91 | 0.5 | 2.23 |  | 0.18 | 58 |  |  |  | 0.36 | > 50 | 36 |  |  |  | 
CCNCc1cc(Cl)cc(Nc2nc3ccccc3n2Cc2ccc(C(F)(F)F)cc2)c1O |  | 121 | 66 | 91 | 0.39 | 0.43 | 73 | 0.11 | 8 | 94 | 66 | 12 (≈ 5.7 µg/mL) | 0.28 | 33.8 | 0 | > 5 | <40 | inactive | 33.3
COc1cc2c(c(OC)c1OC)-c1ccc(OC)c(=O)cc1[C@@H](NC(C)=O)CC2 [COLCHICINE] | 10 |  |  |  |  |  |  |  |  |  |  |  |  |  |  |  |  |  | 
CCN(CC)Cc1cc(C)cc(Nc2nc3ccccc3n2Cc2ccc(F)cc2)c1O |  | 34 | 81 | 97 | 0.38 | 0.88 |  | 0.21 | 58 |  |  |  | 0.55 | 18.7 | 41 |  |  |  | 
Cc1cc(CNC(C)(C)C)c(O)c(Nc2nc3cc(F)c(F)cc3n2Cc2ccc(C(F)(F)F)cc2)c1 |  | 40.2 | 60 | 96 | 0.6 | 0.52 | > 99 | 0.15 | 73 | 90 | 89 | < 5 | 0.25 | 10 | 0 |  |  |  | 
CCNCc1cc(C)cc(Nc2nc3cc(F)c(F)cc3n2Cc2ccc(C(F)(F)F)cc2)c1O |  | 7.84 | 86 | 94 | 0.5 | 0.21 | 93 | 0.13 | 24 | 99 | 77 | 16 (≈ 7.85 µg/mL) | 0.26 | 2.04 | 0 | 2.33 |  |  | 
